In data set [1] the test system is CT26 (murine colon cancer) tumor. Nature of the data set: In vivo tumor growth inhibition in CT26 tumor-bearing mice. The arrangement: species or system BALB/c mice. The procedure, abridged: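 Female BALB/c mice, 6 weeks old, received 1×10⁶ CT26 cells in PBS in the right dorsal flank. At 70–100 mm³, mice were randomised to seven groups of 14: untreated; IV drug 3.3 or 10 mg/kg once biweekly; oral aqueous drug 10 mg/kg daily; oral formulation at 2.5, 10 or 20 mg/kg equivalent daily, for 21 days. Mice were fasted 4 h before and 2 h after dosing. Caliper volume (width²×length×0.52) was recorded every 3 days. Day-21 tumors were weighed and stained for CD31, PCNA and TUNEL.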

The subject of data set [2] is Madin–Darby Canine Kidney (MDCK) cells. The data set is described as follows: In vitro cytotoxicity. Format: cell-based. As to conditions: 12 h. The procedure, abridged:
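MDCK cells seeded at 5×10³ cells/well in DMEM with 10% FBS and 1% penicillin/streptomycin, then held 24 h at 37°C. Treated with test formulations diluted in DMEM at 1, 10, 25, 50, 100, 250 and 500 µg/mL drug equivalent, with matching excipient-only controls, for 12 h. WST-8 was added for 2 h and absorbance read at 450 nm. Viability is expressed relative to untreated cells.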

Data set [3] can be described thus: In vitro drug release. In kind it is physicochemical. As to conditions: 37°C, 100 rpm. Summed up:
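Drug release from the formulation and from free drug was tested in 900 mL of 0.1 N HCl (pH 1.2) or phosphate buffer (pH 6.8). USP apparatus I (basket) was run at 100 rpm and 37±0.2°C. Results are given as cumulative percentage released over time.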

The subject of data set [4] is HCT116 (human colon cancer) tumor. Nature of the data set: In vivo tumor growth inhibition in HCT116 tumor-bearing mice. The arrangement: species or system BALB/c nude mice. Summed up: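 Female BALB/c nude mice, 6 weeks old, received 1×10⁷ HCT116 cells in PBS in the right dorsal flank. At 70–100 mm³, mice were randomised to the same seven arms: untreated; IV drug 3.3 or 10 mg/kg biweekly; oral aqueous drug 10 mg/kg daily; oral formulation at 2.5, 10 or 20 mg/kg daily, for 21 days. Mice were fasted 4 h before and 2 h after dosing. Caliper volume (width²×length×0.52) was recorded every 3 days, and tumors were weighed at day 21.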

[5] abbreviates: CT26, once-biweekly IV 10 mg/kg OP, 21 days.
The mark [6] stands for this setting: HCT116 tumors, day 21, groups OP-IV (10), ODSF (10), ODSF (20).

For the molecule `O=C1[O][Pt]2([NH][C@@H]3CCCC[C@H]3[NH]2)[O]C1=O` (relative stereo) [OP, cis-[(1R,2R)-1,2-cyclohexanediamine-N,N’] [oxalato(2)-O,O´] platinum], the “Inhibition of tumor growth rate compared to the control group” value in data set [1] (CT26, once-biweekly IV 3.3 mg/kg OP, 21 days) is 40.0%. In data set [1] (setting [5]), the “Tumor suppression compared to the OP-S (10) group” value is 53.3% and the “Tumor suppression compared to the control group” value is 70.2%. Further, the “Reduction of isolated tumor mass compared to the controls” value in data set [1] (CT26, once-biweekly IV 10 mg/kg OP, day 21) was determined as 71.7%. The “TUNEL-positive cells (apoptosis) compared to the controls” value in data set [1] (CT26 tumors, day 21, groups ODSF (10), ODSF (20), OP-IV (10)) is recorded as “significant increases in the number of TUNEL-positive cells”. The “CD31-positive microvessels (immunohistochemistry)” value in data set [1] (CT26 tumors, day 21, groups OP-IV (3.3), OP-S (10), ODSF (10), ODSF (20)) was “greater numbers of microvessels”. Also, the “Numbers of PCNA-positive cells (proliferation)” value in data set [1] (CT26 tumors, day 21, groups OP-S, OP-IV (10), ODSF (10), ODSF (20), listed as OP-S) was “significantly higher”. Further, the Cell viability in data set [2] (250 µg/mL) was 74.8±6.82%. In data set [2] (500 µg/mL), this molecule registered a Cell viability of 55.3±7.79%. In addition, the “Concentrations at which cytotoxicity was demonstrated” value in data set [2] is reported as “higher than 100 µg/mL”. The Cumulative drug release entry in data set [3] (pH 1.2 (0.1 N HCl), at 60 min) was “exceeded 90%”. For the same molecule, the Cumulative drug release entry in data set [3] (pH 6.8 phosphate buffer, at 120 min) is on record as “exceeded 90%”. Further, in data set [4] (HCT116, once-biweekly IV 3.3 mg/kg OP), the “Reduction in tumor volume compared to controls” value is on record as 33.5%. Also, in data set [4] (setting [6]), the “Numbers of CD31-positive microvessels compared to the control and OP-S (10) groups” value is “marked reductions”; the “Numbers of PCNA-positive proliferating cells compared to the control and OP-S (10) groups” value is listed as “marked reductions”; the “TUNEL-positive apoptotic cells compared to the control and OP-S (10) groups” value is given as “significantly greater numbers of TUNEL-positive apoptotic cells”.

These data come from paper PMC7555381 (International Journal of Nanomedicine, 2020).
